{
  "source": "paper PMC5515376",
  "about": "(Nature, 2016)",
  "key": {"[1]": {"assay": "Plasma protein binding assay", "format": "in vitro ADME", "summary_of_the_method": "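Binding was measured by equilibrium dialysis in a RED device. Compound at 5 µM, in duplicate, was placed in mouse plasma (0.95% acetonitrile, 0.05% DMSO) against PBS pH 7.4. Incubation was 5 h at 37 °C with 350 r.p.m. orbital shaking. Both sides were analysed by UPLC–MS with single-ion detection.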"}, "[2]": {"test_system": "P. berghei (ANKA GFP-luc) blood-stage parasites", "assay": "In vivo P. berghei blood-stage assay", "design": "species or system Plasmodium berghei", "settings": "CD-1 mice"}},
  "data": [
    {"compound": "COc1ccc(NC(=O)N2CCCCN3[C@H](CN(C)C)[C@H](c4ccc(C#Cc5ccccc5)cc4)[C@@H]3C2)cc1", "note": "[BRD7929]", "values": [
      {"measurement": "Mouse Plasma protein binding", "setting": "[1]", "value": 99.9, "unit": "%"},
      {"measurement": "Cure of the infected animals", "setting": "[2]; single 25 mg kg^−1 oral dose", "value": 100, "unit": "%"},
      {"measurement": "Parasite status up to 30-day end-point (bioluminescent imaging)", "setting": "[2]; single oral 25 mg kg^−1 or 50 mg kg^−1 dose", "value": "parasite-free"},
      {"measurement": "Animals showing recrudescence at 6 days after treatment", "setting": "[2]; single oral dose of 12.5 mg kg^−1, n = 4", "value": "One in four animals"},
      {"measurement": "Lowest single oral dose achieving sterile cure", "setting": "[2]; P. berghei", "value": 25, "unit": "mg/kg"}
    ]}
  ]
}
